Measurements reported in ChEMBL document CHEMBL1138825, “N-phenylphenylglycines as novel corticotropin releasing factor receptor antagonists” (J Med Chem, 2004).

How the values were obtained:
[1] = target: T1, Corticotropin-releasing factor receptor 1 (Homo sapiens, UniProt P34998); assay: Binding affinity towards human corticotropin releasing factor (h-CRF1) receptor
T1 sequence (P34998 whole entry): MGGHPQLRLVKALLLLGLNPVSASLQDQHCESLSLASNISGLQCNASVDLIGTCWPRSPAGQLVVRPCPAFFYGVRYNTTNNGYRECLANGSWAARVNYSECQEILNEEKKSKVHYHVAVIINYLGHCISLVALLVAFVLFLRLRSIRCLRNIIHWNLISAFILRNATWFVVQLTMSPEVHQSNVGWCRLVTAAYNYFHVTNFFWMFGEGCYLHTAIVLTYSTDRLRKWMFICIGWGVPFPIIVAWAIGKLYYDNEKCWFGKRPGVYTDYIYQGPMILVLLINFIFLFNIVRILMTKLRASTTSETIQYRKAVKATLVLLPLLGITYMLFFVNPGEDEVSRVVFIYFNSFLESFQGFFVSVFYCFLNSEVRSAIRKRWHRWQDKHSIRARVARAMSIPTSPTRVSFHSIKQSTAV
Outline: (§1)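 Ki values were measured in duplicate. If the duplicate Ki values differed by more than 15%, further duplicate runs were done until this criterion was met, and the determinations were averaged. Mean Ki is reported where there was more than one determination. Internal control compounds were run on every plate.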

[2] = target: T2, 5-hydroxytryptamine receptor 1A (Homo sapiens, UniProt P08908); assay: Binding affinity of compound towards serotonin 5-hydroxytryptamine 1A receptor; inactive at 10 uM
T2 sequence (P08908 whole entry): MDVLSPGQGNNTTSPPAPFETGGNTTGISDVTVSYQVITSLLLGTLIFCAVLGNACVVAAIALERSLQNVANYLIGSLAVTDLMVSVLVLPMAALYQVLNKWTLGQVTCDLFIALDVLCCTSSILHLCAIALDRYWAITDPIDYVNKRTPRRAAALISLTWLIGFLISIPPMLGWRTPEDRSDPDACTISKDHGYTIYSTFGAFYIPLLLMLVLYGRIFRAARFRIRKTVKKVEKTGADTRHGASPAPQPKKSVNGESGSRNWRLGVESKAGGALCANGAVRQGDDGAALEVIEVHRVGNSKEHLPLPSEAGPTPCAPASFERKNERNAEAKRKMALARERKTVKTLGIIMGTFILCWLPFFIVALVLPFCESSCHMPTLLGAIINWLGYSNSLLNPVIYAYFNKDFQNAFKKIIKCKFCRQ

[3] = target: 5-hydroxytryptamine receptor 1B (Homo sapiens, UniProt P28222); assay: Binding affinity of compound towards serotonin 5-hydroxytryptamine 1B receptor; inactive at 10 uM
5-hydroxytryptamine receptor 1B, sequence (P28222 whole entry): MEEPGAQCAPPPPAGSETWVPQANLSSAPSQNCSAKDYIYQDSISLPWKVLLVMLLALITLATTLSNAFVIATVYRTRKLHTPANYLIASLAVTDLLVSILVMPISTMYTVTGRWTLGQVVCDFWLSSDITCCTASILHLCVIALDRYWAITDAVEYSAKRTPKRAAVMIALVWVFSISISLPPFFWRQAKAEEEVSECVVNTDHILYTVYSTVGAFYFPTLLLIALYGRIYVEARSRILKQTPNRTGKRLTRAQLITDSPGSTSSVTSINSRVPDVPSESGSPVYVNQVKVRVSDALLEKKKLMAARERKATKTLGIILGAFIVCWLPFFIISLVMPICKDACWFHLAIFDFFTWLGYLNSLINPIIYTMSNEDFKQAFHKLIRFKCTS

[4] = target: 5-hydroxytryptamine receptor 2A (Homo sapiens, UniProt P28223); assay: Binding affinity of compound towards serotonin 5-hydroxytryptamine 2A receptor; inactive at 10 uM
5-hydroxytryptamine receptor 2A, sequence (P28223 whole entry): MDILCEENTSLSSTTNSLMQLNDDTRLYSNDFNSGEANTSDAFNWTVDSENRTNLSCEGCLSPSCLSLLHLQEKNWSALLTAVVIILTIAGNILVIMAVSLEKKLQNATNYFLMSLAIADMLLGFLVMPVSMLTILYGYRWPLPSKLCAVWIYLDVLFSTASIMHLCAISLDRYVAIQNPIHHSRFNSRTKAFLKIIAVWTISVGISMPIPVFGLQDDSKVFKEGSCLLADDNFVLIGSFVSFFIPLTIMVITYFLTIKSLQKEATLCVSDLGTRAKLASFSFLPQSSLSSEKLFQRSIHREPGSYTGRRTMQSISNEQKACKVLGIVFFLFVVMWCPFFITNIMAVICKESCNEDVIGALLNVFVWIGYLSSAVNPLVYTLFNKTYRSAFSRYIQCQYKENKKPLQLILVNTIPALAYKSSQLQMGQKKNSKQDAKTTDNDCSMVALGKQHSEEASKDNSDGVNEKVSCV

[5] = target: 5-hydroxytryptamine receptor 1D (Homo sapiens, UniProt P28221); assay: Binding affinity of compound towards serotonin 5-hydroxytryptamine 1D receptor; inactive at 10 uM
5-hydroxytryptamine receptor 1D, sequence (P28221 whole entry): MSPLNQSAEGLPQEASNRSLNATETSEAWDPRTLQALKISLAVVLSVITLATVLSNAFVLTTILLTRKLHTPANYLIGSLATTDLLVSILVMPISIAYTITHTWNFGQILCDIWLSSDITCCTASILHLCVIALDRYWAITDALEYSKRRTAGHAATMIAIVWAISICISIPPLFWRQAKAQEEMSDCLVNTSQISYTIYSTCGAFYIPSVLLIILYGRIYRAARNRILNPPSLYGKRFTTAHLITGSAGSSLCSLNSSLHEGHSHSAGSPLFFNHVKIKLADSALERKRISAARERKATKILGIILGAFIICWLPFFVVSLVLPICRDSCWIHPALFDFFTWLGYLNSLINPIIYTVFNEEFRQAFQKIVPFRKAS

[6] = target: 5-hydroxytryptamine receptor 7 (Homo sapiens, UniProt P34969); assay: Binding affinity of compound towards serotonin 5-hydroxytryptamine 7 receptor; inactive at 10 uM
5-hydroxytryptamine receptor 7, sequence (P34969 whole entry): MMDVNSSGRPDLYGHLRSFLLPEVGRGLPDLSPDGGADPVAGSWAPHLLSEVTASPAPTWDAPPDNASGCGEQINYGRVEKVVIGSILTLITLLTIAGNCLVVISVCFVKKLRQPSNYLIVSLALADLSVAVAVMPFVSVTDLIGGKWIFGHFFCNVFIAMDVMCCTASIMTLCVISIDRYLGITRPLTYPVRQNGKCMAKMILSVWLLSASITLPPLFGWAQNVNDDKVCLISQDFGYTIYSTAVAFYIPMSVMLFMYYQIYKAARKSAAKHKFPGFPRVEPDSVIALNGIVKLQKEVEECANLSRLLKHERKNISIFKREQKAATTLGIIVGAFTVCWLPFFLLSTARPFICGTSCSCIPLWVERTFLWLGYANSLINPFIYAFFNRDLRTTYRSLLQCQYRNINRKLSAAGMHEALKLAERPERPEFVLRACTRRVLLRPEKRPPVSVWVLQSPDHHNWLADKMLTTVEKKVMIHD

[7] = target: 5-hydroxytryptamine receptor 6 (Homo sapiens, UniProt P50406); assay: Binding affinity of compound towards serotonin 5-hydroxytryptamine 6 receptor; inactive at 10 uM
5-hydroxytryptamine receptor 6, sequence (P50406 whole entry): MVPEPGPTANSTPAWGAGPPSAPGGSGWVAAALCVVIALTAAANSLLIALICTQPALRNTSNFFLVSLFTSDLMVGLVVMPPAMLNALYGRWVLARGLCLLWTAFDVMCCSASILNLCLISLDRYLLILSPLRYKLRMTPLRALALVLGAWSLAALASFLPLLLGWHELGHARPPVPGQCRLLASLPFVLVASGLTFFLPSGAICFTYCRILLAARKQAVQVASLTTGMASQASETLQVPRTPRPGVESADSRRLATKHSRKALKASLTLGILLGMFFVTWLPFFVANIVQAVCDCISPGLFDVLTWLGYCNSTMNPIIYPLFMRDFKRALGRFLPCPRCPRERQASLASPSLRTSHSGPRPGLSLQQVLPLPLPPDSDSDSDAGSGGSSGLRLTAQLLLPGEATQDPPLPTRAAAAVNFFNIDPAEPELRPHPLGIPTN

[8] = Compound was evaluated for total body clearance; type: ADME; settings: read-out: Activity (converted)
[9] = Compound was evaluated for volume of distribution at steady state; type: ADME; settings: read-out: Activity
[10] = Compound was evaluated for half-life period; type: ADME
Outline: (§2)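 Cassette dosing in beagle dogs (n = 2 per route), with each compound given alongside seven others. Oral dose was 1 mg/kg, with sampling at 0, 0.5, 1, 2, 4, 6, 8 and 24 h. Plasma drug levels were measured by LC/MS/MS.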

[11] = Compound was evaluated for oral bioavailability; type: ADME, organism-based; settings: in vivo, read-out: Bioavailabiility; outline: as §2
[12] = target: T1, Corticotropin-releasing factor receptor 1; assay: Binding affinity of compound towards human corticotropin releasing factor (h-CRF1) receptor showed a 2-fold activity in racemic mixture; inactive; outline: as §1
[13] = target: T1, Corticotropin-releasing factor receptor 1; assay: Binding affinity of compound towards human corticotropin releasing factor (h-CRF1) receptor showed a 2-fold activity in racemic mixture; outline: as §1
[14] = target: T1, Corticotropin-releasing factor receptor 1; assay: Binding affinity of compound towards human corticotropin releasing factor (h-CRF1) receptor; inactive; outline: as §1
[15] = target: T3, Corticotropin-releasing factor receptor 2 (Homo sapiens, UniProt Q13324); assay: Binding affinity of compound towards human Corticotropin releasing factor receptor 2; inactive at 10 uM
T3 sequence (Q13324 whole entry): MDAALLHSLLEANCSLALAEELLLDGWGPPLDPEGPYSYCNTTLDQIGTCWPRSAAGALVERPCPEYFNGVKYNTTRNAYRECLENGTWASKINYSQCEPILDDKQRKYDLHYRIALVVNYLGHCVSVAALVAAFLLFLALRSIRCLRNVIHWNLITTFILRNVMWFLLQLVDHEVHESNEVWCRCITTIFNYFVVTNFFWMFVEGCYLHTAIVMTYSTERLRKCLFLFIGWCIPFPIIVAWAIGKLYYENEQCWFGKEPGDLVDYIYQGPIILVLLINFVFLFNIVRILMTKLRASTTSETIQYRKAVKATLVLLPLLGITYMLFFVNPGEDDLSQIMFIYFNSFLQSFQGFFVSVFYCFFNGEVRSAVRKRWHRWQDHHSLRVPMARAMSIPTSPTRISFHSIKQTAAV

[16] = target: T1, Corticotropin-releasing factor receptor 1; assay: Binding affinity of compound towards human Corticotropin releasing factor receptor 1

Row | SMILES | Ki [1] [µM] | also measured
1 | C=Cc1ccccc1C(Nc1ccc(C)cc1Cl)C(=O)CCc1ccncc1 (stereo in doubt; 32) | 0.752 | –
2 | Cc1ccc(NC(C(=O)CCc2cnc[nH]2)c2ccccc2Br)c(Cl)c1 (stereo not given) | > 10 | –
3 | COc1ccc(C(=O)C(Nc2ccc(C)cc2Cl)c2ccccc2Br)cc1O (stereo not given) | 1.07 | –
4 | Cc1ccc(NC(C(=O)CCc2cccnc2)c2ccccc2Br)c(Cl)c1 (stereo not given) | > 10 | –
5 | Cc1ccc(NC(C(=O)Cc2ccncc2)c2ccccc2Br)c(Cl)c1 (stereo not given) | > 10 | –
6 | COc1ccc(C(=O)C(Nc2ccc(Cl)cc2Cl)c2ccccc2C)cc1O (stereo not given) | 0.387 | –
7 | O=C(CCc1ccncc1)C(Nc1ccc(Cl)cc1Cl)c1ccccc1C(F)(F)F (stereo not given) | 1 | –
8 | Cc1ccc(NC(C(=O)CCc2ccncc2)c2ccc(Cl)cc2)c(Cl)c1 (stereo not given) | > 10 | –
9 | Cc1ccccc1[C@@H](Nc1ccc(Cl)cc1Cl)C(=O)CCc1ccncc1 | 0.154 | Ki [2]: Not Active; Ki [3]: Not Active; Ki [4]: Not Active; Ki [5]: Not Active; Ki [6]: Not Active; Ki [7]: Not Active; clearance [8]: 21.7 mL/min/kg; Vd [9]: 1.8 L/kg; half-life [10]: 1.7 h; bioavailability [11]: 7%
10 | COc1ccc(OC)c(C(Nc2ccc(C)cc2Cl)C(=O)CCc2ccncc2)c1 (stereo not given) | > 10 | –
11 | CCc1ccccc1C(Nc1ccc(Cl)cc1Cl)C(=O)CCc1ccncc1 (stereo not given) | 0.33 | –
12 | Cc1ccc(N[C@H](C(=O)CCc2ccncc2)c2ccccc2Br)c(Cl)c1 | – | Ki [12]: Not Active
13 | Cc1ccc(N[C@@H](C(=O)CCc2ccncc2)c2ccccc2Br)c(Cl)c1 | – | Ki [13]: 0.546 µM
14 | Cc1cc(F)ccc1C(Nc1ccc(Cl)cc1Cl)C(=O)CCc1ccncc1 (stereo not given) | 0.512 | –
15 | Cc1ccc(NC(C(=O)CCc2ccncc2)c2ccccc2)c(Cl)c1 (stereo not given) | > 10 | –
16 | Cc1ccc(NC(C(=O)CCc2ccncc2)c2ccccc2C(C)C)c(Cl)c1 (stereo not given) | 3.3 | –
17 | COc1cccc(OC)c1C(Nc1ccc(C)cc1Cl)C(=O)CCc1ccncc1 (stereo not given) | > 10 | –
18 | Cc1ccccc1C(Nc1ccc(Cl)cc1Cl)C(=O)c1cccc(O)c1 (stereo not given) | > 10 | –
19 | COc1ccc(C(=O)C(Nc2ccc(Cl)cc2Cl)c2ccccc2C)cc1OC (stereo not given) | > 10 | –
20 | Cc1ccc(N[C@H](C(=O)CCc2ccncc2)c2ccccc2C)c(Cl)c1 | – | Ki [14]: Not Active
21 | C=Cc1ccccc1C(Nc1ccc(C)cc1Cl)C(=O)CCc1ccncc1 (stereo in doubt; 4) | 0.752 | –
22 | Cc1ccc(NC(C(=O)CCc2ccccn2)c2ccccc2Br)c(Cl)c1 (stereo not given) | > 10 | –

Row | SMILES | Ki [1] [µM] | also measured
23 | Cc1ccc(NC(C(=O)CCc2ccncc2)c2ccccc2Br)c(Cl)c1 (stereo not given) | – | Ki [15]: Not Active; Ki [16]: 1.03 µM
24 | Cc1ccc(NC(C(=O)CCc2ccncc2)c2ccccc2C)c(Cl)c1 (stereo not given) | 0.922 | –
25 | COc1ccccc1C(Nc1ccc(C)cc1Cl)C(=O)CCc1ccncc1 (stereo not given) | > 10 | –
26 | Cc1ccccc1C(Nc1ccc(Cl)cc1C(F)(F)F)C(=O)CCc1ccncc1 (stereo not given) | 0.469 | –
27 | Cc1cccc(C)c1C(Nc1ccc(Cl)cc1Cl)C(=O)CCc1ccncc1 (stereo not given) | 0.338 | –
28 | Cc1ccc(N[C@@H](C(=O)CCc2ccncc2)c2ccccc2C)c(Cl)c1 | 0.244 | –
29 | Cc1ccc(C(Nc2ccc(C)cc2Cl)C(=O)CCc2ccncc2)cc1 (stereo not given) | > 10 | –
30 | Cc1ccc(NC(C(=O)CCc2ccncc2)c2cccc(Cl)c2)c(Cl)c1 (stereo not given) | > 5 | –
31 | Cc1ccccc1C(Nc1ccc(Cl)cc1Cl)C(=O)CCc1ccncc1 (stereo not given) | 0.37 | –
32 | Cc1ccc(NC(C(=O)CCc2ccncc2)c2ccccc2C)c(F)c1 (stereo not given) | 0.439 | –
33 | Cc1ccc(NC(C(=O)CCc2ccccc2)c2ccccc2Br)c(Cl)c1 (stereo not given) | > 10 | –
34 | O=C(CCc1ccncc1)C(Nc1ccccc1Cl)c1ccccc1Br (stereo not given) | 7.33 | –
35 | Cc1cccc(C(Nc2ccc(C)cc2Cl)C(=O)CCc2ccncc2)c1 (stereo not given) | > 10 | –
36 | Cc1ccc(NC(C(=O)CCc2ccncc2)c2ccccc2C)c(C(F)(F)F)c1 (stereo not given) | 0.641 | –
37 | COc1ccc(C(Nc2ccc(C)cc2Cl)C(=O)CCc2ccncc2)c(OC)c1 (stereo not given) | > 10 | –
38 | COc1cccc(C(Nc2ccc(C)cc2Cl)C(=O)CCc2ccncc2)c1 (stereo not given) | > 10 | –
39 | O=C(CCc1ccncc1)C(Nc1ccc(Cl)cc1Cl)c1ccccc1Br (stereo not given) | 0.204 | –
40 | Cc1ccccc1[C@H](Nc1ccc(Cl)cc1Cl)C(=O)CCc1ccncc1 | 3.18 | –
41 | CC(=O)Nc1cccc(C(=O)C(Nc2ccc(Cl)cc2Cl)c2ccccc2Br)c1 (stereo not given) | 0.514 | –
42 | Cc1ccc(NC(C(=O)CCc2ccncc2)c2ccccc2F)c(Cl)c1 (stereo not given) | – | Ki [16]: > 10 µM
43 | Cc1ccc(NC(C(=O)CCc2ccc(F)cc2)c2ccccc2Br)c(Cl)c1 (stereo not given) | > 10 | –
44 | CN(c1ccccc1Cl)C(C(=O)CCc1ccncc1)c1ccccc1Br (stereo not given) | > 10 | –
